Results as given in ChEMBL document CHEMBL1135284 (Bioorg Med Chem Lett, 2002).

Experiments:
Rattus norvegicus [1] = experiment: Activated partial thromboplastin time was determined after (iv) bolus dose of 0.75 mg/kg followed by an infusion of 50 ug/kg/min in rat arterial thrombosis model; assay type: functional
Rattus norvegicus [2] = experiment: Thrombin time was determined after (iv) bolus dose of 0.75 mg/kg followed by an infusion of 50 ug/kg/min in rat arterial thrombosis model; assay type: functional
Rattus norvegicus [3] = experiment: Mean occlusion time after (iv) bolus dose of 0.75 mg/kg followed by an infusion of 50 ug/kg/min was determined in rat arterial thrombosis model; assay type: functional
[4] = Bioavailability was reported; assay type: ADME, organism-based; settings: rat, in vivo
Summary of the method: (§1)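 Conscious rats dosed by oral route (30 mg/kg) and iv bolus (0.15 mg/kg). Thrombin time tracked over time after each dose. %F derived by comparing areas under the TT-versus-time curves for the two routes.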

[5] = Oral bioavailability; assay type: ADME, organism-based; settings: rat, in vivo; summary of the method: as §1

bioavailability [4] [%] | bioavailability [5] [%] | SMILES | aPTT (Rattus norvegicus [1]) [s] | TT (Rattus norvegicus [2]) [s] | MOT (Rattus norvegicus [3]) [min]
 |  | Nc1ccc(CNC(=O)[C@@H]2CC[C@H]3CN(S(=O)(=O)CC(c4ccccc4)c4ccccc4)CC(=O)N32)cn1 | 19 | 51 | 30
 |  | N=C(N)c1ccc(CNC(=O)[C@@H]2CC[C@H]3CN(S(=O)(=O)CC(c4ccccc4)c4ccccc4)CC(=O)N32)cc1 | 74 | 636 | >60
1.5 |  | N[C@H]1CC[C@H](CNC(=O)[C@@H]2CC[C@H]3CN(S(=O)(=O)CC(c4ccccc4)c4ccccc4)CC(=O)N32)CC1 | 35 | 150 | 37
 | 0.1 | N=C(N)[C@H]1CC[C@H](CNC(=O)[C@@H]2CC[C@H]3CN(S(=O)(=O)C(c4ccccc4)c4ccccc4)CC(=O)N32)CC1 | 54 | 724 | 44
 | 2.2 | N=C(N)N1CCC(CNC(=O)[C@@H]2CC[C@H]3CN(S(=O)(=O)CC(c4ccccc4)c4ccccc4)CC(=O)N32)CC1 | 35 | 214 | 36
 | 2.7 | N/C(=N/O)N1CCC(CNC(=O)[C@@H]2CC[C@H]3CN(S(=O)(=O)CCc4ccccc4)CC(=O)N32)CC1 | 25 | 146 | 49
 |  | Cc1cc(C(=N)N)ccc1CNC(=O)[C@@H]1CC[C@H]2CN(S(=O)(=O)C(c3ccccc3)c3ccccc3)CC(=O)N21 | 42 | 354 | >60
 |  | N/C(=N/O)N1CCC(CNC(=O)[C@@H]2CC[C@H]3CN(C(=O)CC(c4ccccc4)c4ccccc4)CC(=O)N32)CC1 | 23 | 63 | 35
 | ~0.5 | N/C(=N\O)N1CCC(CNC(=O)[C@@H]2CC[C@H]3CN(S(=O)(=O)Cc4ccccc4)CC(=O)N32)CC1 |  |  | 
 |  | N=C(N)N1CCC(CNC(=O)[C@@H]2CC[C@H]3CN(S(=O)(=O)C(c4ccccc4)c4ccccc4)CC(=O)N32)CC1 | 28 | 154 | 52
 |  | Cc1nc(N)ccc1CNC(=O)[C@@H]1CC[C@H]2CN(S(=O)(=O)C(c3ccccc3)c3ccccc3)CC(=O)N21 | 27 | 102 | >60
 | ~0.5 | N=C(N)c1ccc(CNC(=O)[C@@H]2CC[C@H]3CN(S(=O)(=O)Cc4ccccc4)CC(=O)N32)cc1 |  |  | 
 |  | N=C(N)c1ccc(CNC(=O)[C@@H]2CC[C@H]3CN(S(=O)(=O)C(c4ccccc4)c4ccccc4)CC(=O)N32)cc1 | 54 | 631 | 51
 |  | N[C@H]1CC[C@H](CNC(=O)[C@@H]2CC[C@H]3CN(S(=O)(=O)C(c4ccccc4)c4ccccc4)CC(=O)N32)CC1 | 44 | 216 | >60
 |  | N=C(N)N1CCC(CNC(=O)[C@@H]2CC[C@H]3CN(C(=O)CC(c4ccccc4)c4ccccc4)CC(=O)N32)CC1 | 29 | 85 | 21
 | 0.7 | N/C(=N/O)N1CCC(CNC(=O)[C@@H]2CC[C@H]3CN(S(=O)(=O)CC(c4ccccc4)c4ccccc4)CC(=O)N32)CC1 | 26 | 148 | 45
 | 1.9 | N/C(=N/O)N1CCC(CNC(=O)[C@@H]2CC[C@H]3CN(S(=O)(=O)C(c4ccccc4)c4ccccc4)CC(=O)N32)CC1 | 28 | 230 | 46
